Test results as given in the RNAGym collection of RNA variant scans (doi:10.1002/anie.201605470).

B1: Osa-1-4 twister ribozyme (parent)
chain: CCGCCUAACACUGCCAAUGCCGGUCCCAAGCCCGGAUAAAAGUGGAGGGGGCGG

Variants of: B1
Assay: self-cleavage, relative activity (ratio to wild type); higher = more cleavage; co-transcriptional
How it was run: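 Relative activity is the fraction cleaved divided by that of the wild-type ribozyme. The library came from a DNA template for a 54-nucleotide Oryza sativa twister ribozyme, doped at the 48 positions downstream of the cleavage site with 97 % wild-type base and 1 % of each other base. After 2 h of in vitro transcription at 37 °C with co-transcriptional self-cleavage, the RNA was reverse-transcribed with a template-switching oligonucleotide, amplified by PCR and deep-sequenced, and reads with or without upstream sequence gave the cleavage status.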

Variant | self-cleavage
C25U U43A | 0.29
C25U U43G | 0.17
C25U U43C | 0.13
C26G C32U | 0.04
C26G C32G | 0.09
C26G C32A | 0.03
C26A G50U | 0.05
C26A G50A | 0.07
C26A G50C | 0.05
C26G C52A | 0.12
C26G C52U | 0.11
C26G C52G | 0.16
C26A C32G | 0.03
C26A C32U | 0.01
C26A C32A | 0.05
C25U G50U | 0.52
C25U G50A | 0.87
C25U G50C | 0.23
C26G G22C | 0.06
C26G G22A | 0.15
C26G G22U | 0.08
C26G G23A | 0.08
C26G G23C | 0.04
C26G G23U | 0.02

Variant | self-cleavage
C26A U18C | 0.06
C26A U18A | 0.05
C26A U18G | 0.12
C25U G48A | 0.07
C25U G48C | 0.06
C25U G48U | 0.04
C26A C33G | 0.02
C26A C33A | 0.05
C26A C33U | 0.04
C26A G35A | 0.06
C26A G35C | 0.04
C26A G35U | 0.04
C26A U43A | 0.05
C26A U43G | 0.04
C26A U43C | 0.04
C25U U24C | 0.08
C25U U24G | 0.04
C25U U24A | 0.06
C26A G48A | 0.03
C26A G48U | 0.7
C26A G48C | 0.1
C26G C33A | 0.05
C26G C33U | 0.07
C26G C33G | 0.04

Variant | self-cleavage
C26A G19U | 0.03
C26A G19A | 0.04
C26A G19C | 0.02
C26A | 0.06
C26G | 0.09
C26G C27G | 0.11
C26G C27A | 0.05
C26G C27U | 0.07
C25U G53A | 0.25
C25U G53U | 0.11
C25U G53C | 0.06
C26A U12C | 0.03
C26A U12G | 0.04
C26A U12A | 0.04
C26A C9G | 0.05
C26A C9U | 0.03
C26A C9A | 0.02
C25U U37G | 0.96
C25U U37C | 0.95
C25U U37A | 0.74
C26A G53A | 0.06
C26A G53U | 0.04
C26A G53C | 0.02
C25U U18C | 0.84

Variant | self-cleavage
C25U U18G | 0.89
C25U U18A | 0.75
C26A G44A | 0.05
C26A G44U | 0.05
C26A G44C | 0.05
C26A U24G | 0.01
C26A U24A | 0.03
C26A U24C | 0.02
C25U G42C | 0.11
C25U G42U | 0.05
C26A G47U | 0.03
C26A G47A | 0.03
C26A G47C | 0.02
C26A G34U | 0.04
C26A G34A | 0.05
C26A G34C | 0.05
C25U G49A | 0.77
C25U G49U | 0.71
C25U G49C | 0.06
C25U G54U | 0.56
C25U G54C | 0.31
C25U G54A | 0.34
C26G G19A | 0.08
C26G G19C | 0.04

Variant | self-cleavage
C26G G19U | 0.05
C26G G30C | 0.05
C26G G30U | 0.03
C26G G30A | 0.06
C25U G51A | 0.51
C25U G51U | 0.17
C25U G51C | 0.06
C25U G45C | 0.05
C25U G45A | 0.06
C25U G45U | 0.05
C26G G13U | 0.01
C26G G13A | 0.03
C26G G13C | 0.01
C26A C27A | 0.05
C26A C27U | 0.03
C26A C27G | 0.03
C26A G23C | 0.01
C26A G23A | 0.04
C26A G23U | 0.02
C26A G45A | 0.02
C26A G45C | 0.02
C26A G45U | 0.02
C26A C31A | 0.02
C26A C31G | 0.03

Variant | self-cleavage
C26A C31U | 0.06
C26G G35A | 0.08
C26A U37G | 0.07
C26A U37A | 0.05
C26A U37C | 0.07
C26A G42U | 0.02
C26A G42A | 0.04
C26A G42C | 0.03
C26G G34C | 0.08
C26G G34U | 0.08
C26G G34A | 0.18
C26A G30C | 0.02
C26A G30A | 0.01
C26A G30U | 0.01
C26A G49U | 0.02
C26A G49C | 0.02
C26A G49A | 0.02
C26G C9A | 0.02
C26G C9U | 0.04
C26G C9G | 0.09
C26A G13U | 0.02
C26A G13C | 0.01
C26A G13A | 0.02
C26A G22U | 0.05

Variant | self-cleavage
C26A G22C | 0.02
C26A G22A | 0.07
C25U G44A | 0.32
C25U G44C | 0.84
C25U G44U | 0.56
C26A G54A | 0.06
C26A G54C | 0.05
C26A G54U | 0.12
C26A C52U | 0.07
C26A C52G | 0.08
C26A C52A | 0.08
C25U U12C | 0.09
C25U U12A | 0.18
C25U U12G | 0.17
C26G C31A | 0.02
C26G C31U | 0.06
C26G C31G | 0.05
C26A G51C | 0.02
C26A G51A | 0.06
C26A G51U | 0.04
C25U G47C | 0.06
C25U G47U | 0.07
C25U G47A | 0.09
